# Assay outcomes: PubChem, Broad Institute
# S100A4 MyoIIA – blocks human S100A4 binding to myosin IIA peptide | AID 652163 | inhibition, % at 10.7 µM | P26447 | S100A4/TAMRA-MyoIIA peptide fluorescence polarization | hit rate 0.14% among 360,000;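 active = mean inhibition of at least 70% across replicates, with every replicate also reaching that level; inconclusive = mean inhibition reaches 70% but some replicates fall short; inactive = mean inhibition below 70%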
# Target sequence (P26447 whole entry, looked up): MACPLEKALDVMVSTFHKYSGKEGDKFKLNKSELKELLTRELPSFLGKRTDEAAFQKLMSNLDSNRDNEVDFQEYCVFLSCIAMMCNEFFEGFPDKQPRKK
#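 assay system = human S100A4 monomer with TAMRA-labelled myosin IIA peptide | also added = labelled myosin peptide probe, 5 nM | incubation = 5 min between mix addition and reading | control set = DMSO and TFP controls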
# PGC1a acetyl inh – PGC1a acetylation modulation, inhibitor mode; U2OS PGC1a acetylation, AlphaScreen anti-acetyl-lysine; with virally co-expressed GCN5 acetyltransferase; inhibition, % at 15.6 µM; hit rate 0.17% among 350,000;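 active = every replicate shows inhibition of at least 40%; inconclusive = mean inhibition at least 40% but some replicate below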;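 note: 0% = neutral control wells and 100% = positive control wells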
# Statin myotox sup – suppression of simvastatin myotoxicity; C2C12 myotubes + simvastatin, ATP luminescence, 48 h; scaled: DMSO 0, geranylgeraniol control 100; rescue of ATP level, % at 7.49 µM; hit rate 0.78% among 330,000; AID 602340;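 active = mean ATP rescue above about 67%, or every replicate alone reaching that limit, limit read from the data, passing the limit was not always enough; inconclusive = no clear call, values can overlap the other calls; inactive = mean under the limit and some replicate under it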;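 note: myotubes were challenged with 10 µM simvastatin during compound exposure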
# DENV2 CPE – protects cells from dengue virus 2 cytopathic effect; DENV2-infected cells, cytopathic effect rescue, plate reader; CPE inhibition, % at 9.99 µM; hit rate 1.7% among 350,000; in the data active = CPE inhibition above about 20%, passing the limit was not always enough; inconclusive = no clear call, values can overlap the other calls; tested in BHK-21 cells;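 note: 0% = median of neutral control wells and 100% = median of positive control wells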
# SIRT5 inh – sirtuin-5 (human) deacylase inhibition; inhibition, % at 15 µM; Q9NXA8; hit rate 1.1% among 330,000; Purified SirT5, succinyl-peptide AMC, trypsin-coupled fluorescence; in the data active = inhibition above about 15%; inconclusive = no clear call, values can overlap the other calls
# Target sequence (Q9NXA8 whole entry, looked up): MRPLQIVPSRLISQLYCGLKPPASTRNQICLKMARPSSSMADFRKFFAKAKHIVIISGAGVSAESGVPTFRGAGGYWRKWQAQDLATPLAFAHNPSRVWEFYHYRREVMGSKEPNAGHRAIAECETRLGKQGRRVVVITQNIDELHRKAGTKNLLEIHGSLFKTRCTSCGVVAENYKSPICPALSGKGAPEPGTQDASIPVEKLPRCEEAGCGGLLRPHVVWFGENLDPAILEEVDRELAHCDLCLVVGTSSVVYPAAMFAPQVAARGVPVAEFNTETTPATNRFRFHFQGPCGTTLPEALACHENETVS
# An asterisk follows results filed as active; ? = inconclusive; · = not tested or not shown; ! = a repeat was not active. Most compounds without a hit are left out; they make up all but 2.9% or so of the library.
SMILES,S100A4 MyoIIA,PGC1a acetyl inh,Statin myotox sup,DENV2 CPE,SIRT5 inh
C[C@H]1CN([C@@H](C)CO)C(=O)Cc2cc(NC(=O)Nc3cccc4ccccc34)ccc2O[C@H]1CN(C)S(C)(=O)=O,-19,-14,-3,-3,4
C[C@H](NC(=O)C[C@@H]1CC[C@@H](NC(=O)CN2CCOCC2)[C@H](CO)O1)c1ccccc1,0,-15,1,5,8
C[C@H](CO)N1C[C@H](C)[C@H](CN(C)Cc2ccc(F)cc2)Oc2cc(C#Cc3ccccn3)ccc2S1(=O)=O,-4,0,3,-9,2
OC[C@H]1[C@H]2c3ccccc3NC[C@H]2N1CC1CCOCC1,6,-1,20,21*,-3
O=C(CCCN1C(=O)/C(=C\c2cccs2)SC1=S)Nc1ccc(O)cc1C(=O)O,15,-3,45,1,-3
Cc1ccc(S(=O)(=O)N(C)C[C@@H]2OCCCC[C@@H](C)Oc3ccc(NC(=O)CCCN(C)C)cc3C(=O)N([C@H](C)CO)C[C@@H]2C)cc1,1,-2,·,-3,1
CCC(=O)N(C)C[C@@H]1Oc2ncc(-c3ccc(C)cc3)cc2C(=O)N([C@@H](C)CO)C[C@H]1C,-8,5,2,22*,2
COc1ccc(C2C(Oc3ccccc3)C(=O)N2c2cc(C)ccc2C)cc1OC (centres undefined),·,-12,73*,·,·
COCCn1nnnc1C(c1cc2ccc(OC)cc2[nH]c1=O)N1CCN(C2CCCCC2)CC1 (centres undefined),·,7,-9,·,·
Cc1ccc(SCCNC(=S)Nc2cc(C)cc(C)c2)cc1,·,-7,117*,·,·
O=C(N[C@H]1CC[C@@H](CCNC(=O)C2CCCCC2)O[C@@H]1CO)c1ccccn1,9,-8,-3,-9,-1
C[C@H](CO)N1C[C@H](C)[C@H](CN(C)S(=O)(=O)c2ccc(F)cc2)OCCCC[C@H](C)Oc2ccc(NC(=O)c3ccccc3)cc2C1=O,0,1,·,28*,8
O=C(Cc1ccc(NC(=O)C2CCCN(C(=O)C3CC3)C2)cc1)Nc1cccc(C(=O)N2CCCC2)c1 (centres undefined),1,-3,17,62*,-3
C/C=C/c1ccc2c(c1)O[C@@H](CN(C)CC1CCOCC1)[C@H](C)CN([C@H](C)CO)S2(=O)=O,·,-23,-37,-3,·
CC(C)C(=O)Nc1cccc(COc2ccccc2CN(Cc2ccccc2)C(=O)OC(C)(C)C)c1,-7,2,-14,-2,18*
O=C(CN1CCOCC1)NC[C@@H]1[C@@H](c2ccccc2)[C@@H](CO)N1CC1CC1,13,·,·,-5,-3
CCN(C(=S)NCc1ccccc1)c1cccc2ccccc12,-9,1,3,-4,6
CCCCCCCCC(NC(=O)c1ccc(C#N)cc1)C(=O)NCCC (centres undefined),2,-6,159*,-3,-4
CCOC(=O)N1CCN(C(=O)c2cc3cc(C)ccc3[nH]2)CC1,1,·,15,-15,2
Cc1ccccc1S(=O)(=O)N1CC(=O)N2[C@@H](CO)[C@H](c3ccc(C#CCN(C)C)cc3)[C@@H]2C1,-7,-3,·,14,-1
CCOC(=O)[C@]12CCCC=C1N(CCC1=CCCCC1)C(=O)[C@H](CC(=O)NCc1cccc3ccccc13)C2,1,·,·,22*,-2
O=S(=O)(c1ccccc1F)N1CCCCN2[C@H](CO)[C@H](c3ccc(-c4ccccc4)cc3)[C@H]2C1,1,-6,·,34*,3
COc1ccccc1C(=O)NCC(=O)OC(C)C(=O)NC(=O)NC1CCCCC1 (centres undefined),·,-8,87*,·,·
C[C@H](CO)N1C[C@H](C)[C@@H](CN(C)CC2CC2)Oc2ccc(NS(=O)(=O)c3ccc(Cl)cc3)cc2CC1=O,-46,0,-1,6,2
CSc1nc(N)nc2c1ncn2CC(=O)NCc1ccc2c(c1)OCO2,-3,3,1,-15,21*
SMILES,S100A4 MyoIIA,PGC1a acetyl inh,Statin myotox sup,DENV2 CPE,SIRT5 inh
CCO[C@@H]1OC(C(=O)NCc2ccccc2)=C[C@H](c2coc3ccccc3c2=O)[C@H]1CCCO,-9,-6,10,47*,-2
COc1ccc(S(=O)(=O)N(C)C[C@@H]2Oc3ccc(NC(=O)C4CCCCC4)cc3C(=O)N([C@H](C)CO)C[C@@H]2C)cc1,3,-1,-18,-6,3
CO[C@@H]1CN(C)C(=O)c2ccc(NS(C)(=O)=O)cc2OC[C@@H](C)N(C(=O)c2ccc3c(c2)OCO3)C[C@H]1C,·,0,-2,·,·
C[C@@H]1CCCCO[C@H](CN(C)Cc2ccc(C(F)(F)F)cc2)[C@H](C)CN([C@H](C)CO)C(=O)c2cc(NS(=O)(=O)c3ccc(F)cc3)ccc2O1,-8,8,·,30*,17*
N#C[C@H]1[C@H](c2ccc(-c3ccccc3)cc2)[C@H](CO)N1C(=O)Cc1ccccc1,5,0,17,?,15*
Cc1noc(C)c1S(=O)(=O)Nc1ccc2c(c1)CC(=O)N([C@@H](C)CO)C[C@H](C)[C@H](CN(C)Cc1ccc(C(=O)Nc3ccccc3N)cc1)O2,3,2,·,61*,-2
C[C@@H]1CCCCO[C@H](CN(C)C(=O)Nc2cccc3ccccc23)[C@H](C)CN([C@@H](C)CO)C(=O)c2cc(NC(=O)Nc3ccc4c(c3)OCO4)ccc2O1,-4,-8,122*,-4,6
O=C(Cc1ccccn1)NCC[C@@H]1CC[C@@H](NC(=O)Nc2ccc(C(F)(F)F)cc2)[C@@H](CO)O1,11,45*,-2,-1,2
C[C@H](CO)N1C[C@H](C)[C@@H](CN(C)CC2CCCC2)Oc2ncc(C#Cc3ccncc3)cc2C1=O,-10,-23,103*,-15,·
CC(C)C[C@@H](CN=[N+]=[N-])N1CCN(CC(C)C)CCC1=O,-3,-7,-8,87*,·
C[C@@H]1CN([C@H](C)CO)C(=O)c2cc(-c3ccc(F)cc3)cnc2O[C@H]1CN(C)C(=O)Cc1ccccn1,-2,-2,-1,5,23*
Cc1ccccc1C1=C/C(=C(\SS/C(C(=O)c2ccc(OCC(=O)O)c(Cl)c2Cl)=C2\C=C(c3ccccc3C)SS2)C(=O)c2ccc(OCC(=O)O)c(Cl)c2Cl)SS1,-4,·,·,0,69*
CO[C@H]1CN(C)C(=O)c2cc(NC(=O)c3cnccn3)ccc2OC[C@H](C)N(CCc2ccccc2)C[C@@H]1C,-29,-1,-9,-2,·
C[C@@H]1CN([C@@H](C)CO)C(=O)Cc2cc(NC(=O)Nc3cccc4ccccc34)ccc2O[C@H]1CN(C)C(=O)Nc1cccc2ccccc12,-9,7,·,45*,2
C[C@@H]1CCCCO[C@H](CN(C)S(=O)(=O)c2cccs2)[C@H](C)CN([C@@H](C)CO)C(=O)c2cc(NC(=O)c3ccccc3)ccc2O1,·,-10,·,3,·
O=C(C[C@H]1C=C[C@H](NC(=O)Cc2ccccn2)[C@@H](CO)O1)NCCCN1CCOCC1,21,-7,-21,-7,-1
CSc1ccc(CN(C)CC(=O)Nc2ccccc2C(=O)NC2CC2)cc1,-13,·,7,?,-2
C[C@@H]1CN([C@@H](C)CO)S(=O)(=O)c2ccc(Br)cc2O[C@@H]1CN(C)S(=O)(=O)c1cn(C)cn1,0,-4,-3,24*!,1
O=C(NCC[C@@H]1CC[C@@H](NC(=O)C2CCOCC2)[C@H](CO)O1)Nc1ccc(Cl)cc1,-19,-4,-6,11,0
CC#CCN1C=C(C(=O)OCC)C(C)N(Cc2ccc(Br)cc2)S1(=O)=O (centres undefined),5,-2,-3,17,-2
C[C@@H]1CN([C@H](C)CO)C(=O)c2cc(NS(=O)(=O)c3cccs3)ccc2O[C@@H](C)CCCCO[C@@H]1CN(C)Cc1ccc(C(F)(F)F)cc1,-31,-8,92*,4,19*
